Only some compounds are listed: those with a hit (about 5.7% of all), similar ones and a draw of the others.
Mdm2 MdmX PPI: inhibitors of human Mdm2-MdmX association, primary screen, cell-based, luminescence, split luciferase, SaOS-2, uHTS | Protein Mdm4 (Homo sapiens) + E3 ubiquitin-protein ligase Mdm2 (Homo sapiens), … | SaOS-2 split-luciferase Mdm2/MdmX complementation | inhibition, % at 8 µM | actives 3% (n = 330,000) | AID 485346, 2010;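 active = inhibition of at least 50% at 8 µM in the primary screen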
Target sequence (O15151 whole entry, looked up): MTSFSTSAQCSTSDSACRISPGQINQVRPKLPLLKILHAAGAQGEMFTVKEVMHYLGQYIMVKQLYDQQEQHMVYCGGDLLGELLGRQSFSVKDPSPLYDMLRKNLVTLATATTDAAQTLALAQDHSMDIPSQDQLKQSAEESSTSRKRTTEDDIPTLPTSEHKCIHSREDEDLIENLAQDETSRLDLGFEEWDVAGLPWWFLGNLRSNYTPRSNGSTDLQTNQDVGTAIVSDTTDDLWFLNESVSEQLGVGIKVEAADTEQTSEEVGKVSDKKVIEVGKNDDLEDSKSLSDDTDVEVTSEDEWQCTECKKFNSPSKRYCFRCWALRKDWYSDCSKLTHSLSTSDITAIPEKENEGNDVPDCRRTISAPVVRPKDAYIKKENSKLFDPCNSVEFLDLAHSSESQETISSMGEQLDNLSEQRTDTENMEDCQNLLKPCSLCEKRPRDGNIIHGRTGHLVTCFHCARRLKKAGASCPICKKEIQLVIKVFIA
Target sequence (Q00987 whole entry, looked up): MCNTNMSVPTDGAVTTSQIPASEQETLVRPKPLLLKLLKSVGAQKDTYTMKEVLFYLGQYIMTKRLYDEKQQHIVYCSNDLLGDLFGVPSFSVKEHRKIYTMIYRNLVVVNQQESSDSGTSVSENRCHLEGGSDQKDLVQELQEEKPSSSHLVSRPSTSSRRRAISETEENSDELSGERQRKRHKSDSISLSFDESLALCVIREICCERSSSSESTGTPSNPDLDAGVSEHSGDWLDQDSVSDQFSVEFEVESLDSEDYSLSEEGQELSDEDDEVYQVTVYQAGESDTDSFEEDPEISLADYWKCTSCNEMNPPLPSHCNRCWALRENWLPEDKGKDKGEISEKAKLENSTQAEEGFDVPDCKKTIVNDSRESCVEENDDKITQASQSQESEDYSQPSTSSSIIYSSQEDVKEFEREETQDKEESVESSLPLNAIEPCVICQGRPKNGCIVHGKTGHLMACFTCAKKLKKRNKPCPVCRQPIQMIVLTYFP
SKKanGAS inh: S. pyogenes SKKanGAS growth inhibitors in kanamycin, primary screen, streptokinase expression inhibitor project, SKKanGAS strain, BacTiter-Glo luminescence | 6 h | inhibition, % at 7.5 µM | actives 1.3% (n = 300,000);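 active = mean replicate score, as percent of positive control median, at least 50; inconclusive = mean below 50 but one replicate at or above 50; inactive = mean and every replicate below 50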;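 note: strain carries kanamycin resistance gene driven by streptokinase promoter and grows in 40 µg/ml kanamycin; loss of luminescence reflects streptokinase promoter inhibition or plain growth inhibition; 0% = median of DMSO wells and 100% = positive control at its reference dose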
Calb FLC: C. albicans growth inhibition with fluconazole, primary screen, CaCi-2 strain, Alamar Blue fluorescence. C. albicans CaCi-2 (fluconazole-resistant clinical isolate) + fluconazole, 48 h. growth inhibition, % (concentration not given with the values). actives 0.57% (n = 300,000). AID 1979, 2009;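 active = growth inhibition above about 58% in most replicates, limit read from the data, passing the limit was not always enough; inconclusive = exactly half the replicates above a set limit; inactive = most replicates below a set limit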;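 note: all wells also contain fluconazole at 8 µg/ml as a sub-toxic cotreatment; 0% = median of DMSO wells and 100% = median of geldanamycin control wells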
CSC inhib: cancer stem cell viability inhibitors, primary screen, luminescence; cancer stem cell-like cells viability; inhibition, % at 7.5 µM; AID 2717, 2010; actives 1.1% (n = 300,000); in the data active = inhibition above about 75%; inconclusive = no clear call, values can overlap the other calls; tested in HMLE shEcad cells
Beta apoptosis: inhibitors of cytokine-induced beta cell apoptosis, primary screen, luminescence; INS-1E cytokine-induced death, ATP luminescence, 48 h; percent of positive-control rescue, neutral wells zero; protection from apoptosis, % (no concentration beside the values); actives 0.8% (n = 300,000); AID 435005, 2010;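 active = Every replicate reaches about 75%, or at least half do and their mean reaches it too, limit read from the data; inconclusive = At least half of replicates reach the limit but their mean does not; inactive = Under half of replicates reach the limit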;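 note: 0% = cytokine-treated negative control wells and 100% = positive control rescue; higher means more ATP so stronger rescue from cytokine killing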
T cruzi repl: inhibitors of intracellular T. cruzi growth, primary screen, luminescence, NIH3T3 host cells; actives 1.4% (n = 300,000); inhibition, % (concentration not given with the values); T. cruzi beta-gal in NIH3T3, 90 h;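 active = mean inhibition across valid replicates above about 55%, limit read from the data; inconclusive = mean below that limit but half or more replicates reach it; inactive = mean below it, under half of replicates reach it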;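 note: signal also drops with host cell toxicity which is not excluded here; 0% = plate median of DMSO wells and 100% = zero luminescence signal; higher percent means less beta-gal luminescence so fewer parasites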
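System: Mouse NIH/3T3 fibroblasts infected with β-gal-expressing T. cruzi Tulahuen C4 | Quantity: NIH/3T3 cells, 5,000 per well | Reagent: 5000 reporter trypomastigotes per well | Dosing: Compound pinned at 50 nL/well, DMSO | Schedule: 3 h host attachment, then at least 90 h co-culture | Detection: GalScreen luminescence, 60 min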
An asterisk follows results filed as active; ? = inconclusive; nt = no result given.

SMILES | Mdm2 MdmX PPI | SKKanGAS inh | Calb FLC | CSC inhib | Beta apoptosis | T cruzi repl
COCCCNC(=O)C1CCC(CNS(=O)(=O)c2ccc3c(c2)N(C(C)=O)CCO3)CC1 (configuration not stated) | -4 | -7 | -10 | 9 | 0 | -16
N#Cc1c(NC(=O)COC(=O)c2ccc(O)cc2O)sc2c1CCC2 | -11 | nt | nt | -11 | -3 | nt
CCOC(=O)C1(Cc2ccc(Cl)cc2)CCN(C(=O)c2cnc(C)cn2)CC1 | -4 | -8 | -2 | 0 | -3 | -9
COc1ccc(N/N=C(/C(C)=O)N2CCCc3ccccc32)cc1 | 11 | 7 | 1 | 88* | -16 | 28
COc1ccccc1CCC(=O)OCC(=O)Nc1c(C)nn(-c2ccccc2)c1C | 6 | 1 | 5 | 11 | 0 | -15
Cc1cccc(Nc2nc(-c3ccc(F)c(C)c3)cs2)n1 | -246 | 72* | -7 | 43 | 4 | 29
COc1cc(C(=O)NNC(=S)NC(=O)c2ccc(F)cc2)cc(OC)c1OC | -5 | 83* | -4 | 13 | 7 | 65*
O=C(Nc1cccc(NC(=O)c2ccc(-c3cccc(Br)c3)o2)c1)c1ccco1 | 43 | 41 | 10 | 38 | 4 | 55*
Cc1n[nH]c(=O)c2c(NC(=O)CSc3nnc(C4CC4)n3C)oc(C)c12 | 8 | -2 | 3 | -21 | -6 | 2
COc1cccc(OCc2cc(/C=N/Nc3ccc(C(=O)O)cc3)ccc2OC)c1 | 39 | 10 | 1 | -1 | -24 | 13
COCCCNC(=O)c1ccc2c3c(onc13)-c1ccccc1C2=O | -68 | 9 | -14 | 23 | 19 | 16
O=C(C1CC1)N1CCc2cc(S(=O)(=O)NCc3ccccc3)ccc21 | 18 | 12 | ? | -1 | -4 | -4
CCCCc1nnc(NC(=O)C2CCN(c3ncnc4sc(C)c(C)c34)CC2)s1 | -17 | -1 | 2 | -7 | nt | 32
CNC(=O)COc1ccccc1C(=O)Nc1ccc2c(c1)oc1ccccc12 | 12 | 1 | 26 | 4 | 7 | 24
C#CCOCCOCCOCCNc1nc(N2CCN(C(=O)CCCCCCCCCCNC(=O)[C@H](CO)n3cc(CCCSC)nn3)CC2)nc(N2CCN(C(=O)CCCCCCCCCCNC(=O)[C@H](CCCN=C(N)N)n3cc(C[C@@H](C)CC)nn3)CC2)n1 | -2 | nt | nt | 64 | 67 | nt
O=C(CSc1nc(Cc2ccccc2)nc2ccccc12)Nc1nc2c(s1)CCCC2 | -17 | 19 | -19 | nt | nt | 0
Cc1cc(C)c(S(=O)(=O)c2ccc(Cl)cc2C)c(Cl)n1 | -4 | 0 | 44 | -2 | -14 | 56*
O=C(Nc1cccc(-c2ccc(N3CCOCC3)nn2)c1)c1ccc(Cl)cc1 | -37 | 36 | 6 | nt | 14 | 5
Cc1ccccc1N1CC(C(=O)N2CCCCCC2)CC1=O (configuration not stated) | -3 | -4 | -11 | -13 | nt | 1
COc1cc(/C=N/NC(=S)Nc2cccc(S(=O)(=O)N(C)C)c2)cc(OC)c1O | 13 | -6 | ? | -9 | -3 | -14
Cc1nc2c(-c3ccc(F)cc3)c(C)nn2c(C)c1CCC(=O)Nc1ccccc1 | 24 | 37 | -1 | -2 | 8 | 50
O=C(O)c1cnc(-c2ccccc2)nc1Sc1ccccc1Cl | 13 | 9 | 96* | 19 | 7 | -7
CCOc1cc(/C=C/c2ccc3cccc([N+](=O)[O-])c3n2)ccc1O | -10 | 6 | 22 | 7 | -8 | 2
COc1ccccc1Nc1nc(N)nc(CN2CCN(Cc3ccccc3)CC2)n1 | 9 | -18 | -18 | 1 | 2 | 5
CCCCN(C)S(=O)(=O)c1ccc(C(=O)Nc2nnc(-c3cccs3)o2)cc1 | 45 | 101* | 84* | 111* | 11 | 57*
SMILES | Mdm2 MdmX PPI | SKKanGAS inh | Calb FLC | CSC inhib | Beta apoptosis | T cruzi repl
CCOC(=O)c1[nH]c2ccc(F)cc2c1NC(=O)c1ccccc1C(=O)O | 6 | 84* | 85* | -14 | 4 | 29
COc1ccccc1NC(=O)CC(c1ccc(OC(C)C)cc1)c1ccccc1OC (configuration not stated) | 10 | 25 | 3 | 28 | 4 | 29
O=C(O)c1ccc(NC(=S)NC(=O)c2ccc(-c3ccccc3)cc2)cc1 | -30 | 17 | 84* | -11 | 8 | -4
COc1cccc(CNCC(O)(c2ccc(Cl)cc2)c2ccc(Cl)cc2)c1 | 10 | 84* | -19 | -9 | -6 | 25
Cc1ccc(Nc2nc(N)c3ccccc3n2)cc1Cl | -208 | 9 | 69 | nt | nt | 46
Cc1cc(C)n(-c2nc(NCCO)c3c4c(sc3n2)CCCC4)n1 | 11 | -4 | -5 | -3 | 80* | -3
N#CCNC(=O)C1c2ccccc2Oc2ccccc21 | 19 | -12 | -13 | -16 | -6 | -2
Cc1[nH]c2ccc(-c3nnc(SCC(=O)N4CCCc5ccccc54)o3)cc2c1C | 46 | -1 | 5 | 12 | 4 | 79*
CC(C)CCNC(=O)C(c1ccc(O)cc1)N(Cc1cccs1)C(=O)C1COc2ccccc2O1 (configuration not stated) | 32 | 15 | 5 | 3 | nt | 64*
O=C(O)c1ccc(S(=O)(=O)NC2CCCCCC2)cc1 | -2 | 6 | 36 | 6 | 0 | -3
O=C(O)C12CC3CC(C1)CC(n1ncc(NCc4ccccc4)c(Cl)c1=O)(C3)C2 | 19 | -12 | -2 | -15 | -3 | -4
COc1ccc2c(c1OC)C(=O)N1C2SC[C@H]1C(=O)NC1CCCC1 (some centres not stated) | 5 | 4 | 1 | -9 | -13 | -22
CCN1C(=O)/C(=C\c2ccc(-c3ccc([N+](=O)[O-])cc3OC)o2)SC1=Nc1cccc(C(=O)O)c1 | nt | 56* | ? | nt | nt | 12
O=C(NNC(=O)c1cc(-c2cccc(Br)c2)nc2ccccc12)c1csc(N2CCOCC2)n1 | 11 | 56* | 37 | nt | 6 | -8
Cc1ccc2oc(=O)cc(CN3CCN(C/C=C/c4ccccc4)CC3)c2c1 | 20 | -4 | 2 | 9 | 7 | 57*
O=[N+]([O-])c1cc(S(=O)(=O)N2CCCCCC2)ccc1F | nt | nt | nt | 102* | -6 | nt
CCc1ccc(C2c3[nH]c4ccccc4c3CCN2C(=O)c2ccc(=O)n(C)n2)cc1 (configuration not stated) | 17 | 6 | 88* | 21 | 4 | 20
COc1ccc(-c2csc(NC(=O)CCCc3nc4ccccc4c(=O)[nH]3)n2)cc1OC | 26 | 0 | nt | -4 | 4 | -4
COc1cc2c3c(c1)c(C1=NC(=S)NC1=O)c(O)n3C(C)(C)C=C2C | 27 | 15 | 0 | 9 | 3 | 7
N#C/C(=C(/O)c1ccc([N+](=O)[O-])o1)c1nc2ccccc2[nH]1 | 39 | 72* | 3 | 60 | -4 | 27
